Compounds with a hit are over-represented: about 2.3% of the library has one in this group of screens.
TRPC6 act: activators of mouse TRPC6 channel | Q61143 | HEK293-TRPC6 membrane potential dye fluorescence; active compounds read high | B-score at 10 µM | actives 0.13% (n = 310,000) | AID 2550;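 active = B-score of the integrated fluorescence ratio above library mean plus 3 SD, and starting fluorescence ratio within library mean plus 5 SD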;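 note: higher score means more depolarization so channel activation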
TRPC6 inhibitor: blocks the mouse TRPC6 cation channel; HEK293-TRPC6, membrane potential dye, ACh-evoked depolarization; active compounds read low; B-score at 10 µM; Q61143; actives 1.1% (n = 310,000);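 active = B-score under library mean minus 3 SD, initial fluorescence not abnormally high, positive integrated signal ratio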;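 note: B-score derived from integrated fluorescence ratio over the kinetic read; more negative B-score means stronger inhibition of depolarization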
TRPC4 block: blocks the mouse TRPC4 cation channel | B-score at 10 µM | HEK293 TRPC4beta/mu-opioid, DAMGO-evoked Fluo4 calcium flux; active compounds read low | Q9QUQ5 | AID 2247 | actives 0.39% (n = 300,000);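 active = B-score over 3 SD under the library average, no early fluorescence shift, positive overall ratio signal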
Target sequence (Q9QUQ5 whole entry, looked up): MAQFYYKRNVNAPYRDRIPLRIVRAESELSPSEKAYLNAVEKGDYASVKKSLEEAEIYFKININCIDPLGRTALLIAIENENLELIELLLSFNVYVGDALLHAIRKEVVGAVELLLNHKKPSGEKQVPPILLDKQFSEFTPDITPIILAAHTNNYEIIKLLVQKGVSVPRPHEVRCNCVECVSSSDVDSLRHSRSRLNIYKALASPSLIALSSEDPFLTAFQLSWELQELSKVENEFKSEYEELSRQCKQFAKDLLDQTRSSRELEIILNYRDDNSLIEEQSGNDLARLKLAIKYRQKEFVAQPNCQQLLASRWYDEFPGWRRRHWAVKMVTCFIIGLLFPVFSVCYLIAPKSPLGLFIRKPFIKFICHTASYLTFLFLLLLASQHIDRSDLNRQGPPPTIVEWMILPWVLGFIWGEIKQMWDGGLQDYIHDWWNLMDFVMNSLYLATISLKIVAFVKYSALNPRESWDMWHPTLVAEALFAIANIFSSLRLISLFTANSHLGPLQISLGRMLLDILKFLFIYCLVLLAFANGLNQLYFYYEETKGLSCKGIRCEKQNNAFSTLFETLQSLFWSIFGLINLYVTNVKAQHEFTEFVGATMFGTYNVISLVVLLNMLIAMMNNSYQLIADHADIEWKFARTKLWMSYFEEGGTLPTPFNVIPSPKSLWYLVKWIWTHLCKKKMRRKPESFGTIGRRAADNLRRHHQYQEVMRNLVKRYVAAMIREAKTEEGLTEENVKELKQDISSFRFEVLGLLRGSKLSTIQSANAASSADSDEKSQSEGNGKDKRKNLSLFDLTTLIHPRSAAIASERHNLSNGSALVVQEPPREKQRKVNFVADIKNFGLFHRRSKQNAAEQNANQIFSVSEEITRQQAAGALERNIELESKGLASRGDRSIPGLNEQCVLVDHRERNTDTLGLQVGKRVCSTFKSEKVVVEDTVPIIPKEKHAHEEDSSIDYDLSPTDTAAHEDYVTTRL
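Signal: kinetic Fluo4 fluorescence imaging of calcium influx. Material: stable TRPC4beta/mu-opioid receptor HEK293 cells. Probe or stimulus: DAMGO in two steps, submaximal then maximal.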
TRPC4 potent: allosteric potentiators of mouse TRPC4 channel; Q9QUQ5; actives 0.42% (n = 310,000); AID 2227; B-score at 10 µM; HEK293 TRPC4beta/mu-opioid, DAMGO EC20, Fluo-4 Ca2+ flux; active compounds read high;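 active = B-score of calcium response area above 5 SD of library B-scores, with initial fluorescence ratio within 5 SD of library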;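 note: B-score of integrated fluorescence ratio over time as area under calcium response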
TRPC4 act: opens the mouse TRPC4 cation channel; Q9QUQ5; HEK293 TRPC4beta/mu-opioid, Fluo4 calcium fluorescence; active compounds read high; B-score at 10 µM; actives 0.49% (n = 310,000); AID 2237;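 active = B-score above 5 SD of library B-scores, and initial fluorescence ratio not above library mean plus 5 SD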;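 note: positive B-score marks a calcium rise read as TRPC4 activation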
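Material: HEK293 stable line with TRPC4beta plus mu-opioid receptor; technique: Fluo4 calcium-sensitive dye fluorescence, kinetic, 1 Hz baseline; timing: Fluo4 dye loading 45 min at room temperature, 110 s recording; controls: assay buffer as low control, maximal DAMGO as high control; read-out: integrated baseline-normalised fluorescence ratio, converted to per-well B score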
* = called active by the depositor; i = inactive; . = not tested or not shown.

SMILES | TRPC6 act | TRPC6 inhibitor | TRPC4 block | TRPC4 potent | TRPC4 act
CCc1cc(OCCN(C)C)ccc1Cl | i | i | i | 26* | 100*
CCC(NC(=O)COc1cc2c(c3oc(=O)c(C)c(C)c13)CCC(C)(C)O2)C(=O)O (stereo not given) | i | i | i | i | i
C/C(=N/Nc1ccnc2cc(Cl)ccc12)c1ccc(N)cc1 | i | i | i | i | 63*
COc1ccc(CCN(C(=O)c2snc(C(N)=O)c2N)C(C(=O)NCC2CCCO2)c2ccc(F)cc2)cc1OC (stereo not given) | i | i | i | i | i
CN1CCC(CNC(=O)Nc2ccccc2)(c2ccccc2)CC1 | i | i | i | i | 172*
COc1cccc(C2C(C(C)=O)=C(O)C(=O)N2CCNCCO)c1 (stereo not given) | i | i | i | i | i
O=C1c2ccccc2S(=O)(=O)c2cc(C(=O)N(c3ccccn3)c3ccccn3)ccc21 | i | i | i | i | 135*
Cc1ccc(S(=O)(=O)N2CCCCC2)cc1NC(=O)c1ccccn1 | i | i | i | i | i
OC(CNC1CCCc2ccccc21)COc1ccc2ccccc2c1 (stereo not given) | i | i | i | i | 101*
O=C(COc1ccc2c3c(c(=O)oc2c1)CCCC3)N[C@@H](Cc1ccccc1)C(=O)O | i | i | i | i | i
CCCC(=O)N1CCCC(C(=O)c2cccc(OC(C)C)c2)C1 (stereo not given) | i | i | i | i | i
CCOC(=O)c1c(S(=O)(=O)NCC(C)c2ccccc2)c(C)n(C)c1C (stereo not given) | i | i | i | i | i
Cc1cc(OCC(=O)N(C(C)C)C(C)C)cc(C)c1Br | i | i | i | 38* | i
O=C(c1cccs1)c1no[n+]([O-])c1C(=O)c1cccs1 | i | i | i | i | 54*
COC(=O)c1ccc(NC(=O)CCN2CCN(Cc3ccccc3)CC2)cc1 | i | i | i | 27* | i
CC1=NN(c2ccccc2)C(=O)/C1=C\C=C1\N(C)c2ccccc2C1(C)C | i | i | i | i | 58*
CCN(CC)C(=O)CSc1nc2c(sc(=S)n2Cc2ccco2)c(=O)n1-c1ccccc1 | i | i | i | i | i
CCc1ccc(CNC(=O)CCCC(=O)n2nc(C)c3ccccc32)cc1 | i | i | i | i | i
O=[N+]([O-])c1ccccc1OCCCN1CCc2ccccc2C1 | i | i | i | i | i
CC(C)CCn1c(Sc2nc3ccccc3o2)nc2c1c(=O)[nH]c(=O)n2C | i | i | i | 17* | i
CC(C)CNC(=S)Nc1ccc(S(N)(=O)=O)cc1 | i | i | i | i | i
N=c1c2c3c(sc2ncn1N)CCC3 | i | i | i | i | i
OCc1cn(-c2ccccc2)nc1-c1ccc(-c2nn(-c3ccccc3)cc2CO)cc1 | i | i | i | i | i
Cc1[nH]c2ccccc2c1N=Nc1ccccc1F | i | i | -6* | i | i
Cc1ccc(C)c(NC(=S)N(C)CCc2ccccn2)c1 | i | i | i | i | 74*
SMILES | TRPC6 act | TRPC6 inhibitor | TRPC4 block | TRPC4 potent | TRPC4 act
COc1ccc(C(=O)NNC(=S)NC(=O)c2ccc(OC)cc2)cc1 | i | i | i | i | 78*
Clc1ccc(N=C2SCC3CCCCN23)cc1 (stereo not given) | i | i | i | 23* | i
O=C(CSCc1cccc(Cl)c1)N1CCN(Cc2ccc3c(c2)OCO3)CC1 | i | i | -7* | i | i
Cc1ccc(NC(=O)c2cnc(SCC(=O)c3ccccc3)n(C)c2=O)cc1 | i | i | i | i | i
CCn1c(SCC(=O)c2cc(C)n(CC3CCCO3)c2C)nc2ccccc21 (stereo not given) | i | i | -7* | i | 200*
O=C1NCN(c2ccccc2)C12CCN(CCCC(c1ccc(F)cc1)c1ccc(F)cc1)CC2 | i | i | i | i | 116*
CCSc1nnc(NC(=O)CCCOc2ccc(C)cc2)s1 | i | i | i | i | i
CN(C)C(CNC(=O)c1ccccc1OCc1ccc(Cl)cc1)c1ccco1 (stereo not given) | i | i | -7* | i | i
Cc1c(C(=O)N2CCCCC2)c(S(=O)(=O)N2CCc3ccccc32)c(C)n1C | i | i | i | i | i
Cc1cccc(Nc2nc(NCCCN3CCOCC3)nc(N)c2[N+](=O)[O-])c1 | i | i | -6* | i | i
Cc1cc(OCC(O)CN)ccc1Cl (stereo not given) | i | i | i | i | 143*
COc1ccc(Cl)cc1NC(=S)Nc1cccnc1 | i | i | . | i | i
CC(=O)NCCC(=O)N(C)CC1CCN(CCc2cccc(C(F)(F)F)c2)CC1 | i | i | i | i | i
CC(C)CN(CC(C)C)c1nc(N)c(C#N)c(CC#N)c1C#N | i | i | -6* | i | i
O=C(c1ccc2c(c1)OCO2)C1CCCN(Cc2cc(F)ccc2-n2cccn2)C1 (stereo not given) | i | i | -5* | i | i
COc1cccc(CNC(=O)CCC2CCCN(C/C=C/c3ccccc3OC)C2)c1 (stereo not given) | i | i | i | i | 73*
O=C(Nc1ncc([N+](=O)[O-])s1)c1cccc([N+](=O)[O-])c1 | i | i | i | i | i
O=C(c1ccccc1F)N1CCN(c2ccc([N+](=O)[O-])c3ncccc23)CC1 | i | i | i | i | i
CN1CCC23c4ccccc4NC1C21CCN(C)C3Nc2ccccc21 | i | i | i | i | i
